The results in this text go back to ChEMBL document CHEMBL1156237, “Antiviral activity of benzimidazole derivatives. II. Antiviral activity of 2-phenylbenzimidazole derivatives” (Bioorg Med Chem, 2010).

By EC50 is commonly meant the concentration that produces a half-maximal response. Usually CC50 stands for the concentration that lowers cell viability or growth by half.

One series concerns Coxsackievirus B2. In words: Antiviral activity against Human coxsackievirus B2 Ohio-1 infected in african green monkey Vero cells after 3 days by plaque reduction assay. Type of series: functional, organism-based, Coxsackievirus B2 (strain Ohio-1). Conditions: Enterovirus B, Vero, 72 h. In outline: (§1)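 Plaque reduction assay. Vero 76 cells at 2 × 10^5/well, grown overnight to confluence in D-MEM with 10% FBS. Infected 2 h with 50–100 PFU/well, unadsorbed virus removed. Overlay of D-MEM with 1% inactivated FBS and 0.75% methylcellulose, with or without serial compound dilutions. Incubated at 37 °C for 3 days (HSV-1 KOS, CVB-2 Ohio-1) or 5 days (RSV A2). Fixed and stained with crystal violet in 50% ethanol; plaques counted; EC50 by linear regression.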
Background: In a plaque reduction assay, fewer plaques than in the control indicate reduced infectivity or spread.

Series [1] is described as follows: Cytotoxicity against african green monkey Vero cells. Format: cell-based. The conditions noted are these: chlorocebus sabaeus. The procedure, abridged:
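Vero 76 monolayers exposed to serial compound dilutions, run in parallel on the same 24-well plates as the plaque-reduction assays. CC50 is the concentration reducing viability of mock-infected cells by 50%.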

The next series concerns Human alphaherpesvirus 1. In words: Antiviral activity against HSV1 KOS infected in african green monkey Vero cells after 3 days by plaque reduction assay. Format: functional, organism-based. Conditions: Human alphaherpesvirus 1, KOS, 72 h. The procedure, abridged: as §1
A short description of series [2]: Cytotoxicity against human MT4 cells after 96 hrs by MTT assay. Type of series: cell-based. The conditions noted are these: MT4 cells. The procedure, abridged:
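Exponentially growing MT-4 cells at 1 × 10^5 cells/mL in RPMI-1640 with 10% FCS, exposed to serial compound dilutions at 37 °C, 5% CO2. Viability by MTT after 96 h; CC50 is the concentration reducing viability of mock-infected cells by 50%.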
On the technique in general: Tetrazolium dyes change colour on reduction, which living cells bring about.

The test system of series [3] is Vesicular stomatitis virus. Nature of the series: Antiviral activity against VSV Indiana lab infected in african green monkey Vero cells after 2 days by plaque reduction assay. Format: functional, organism-based.
Series [4] has as its system Human immunodeficiency virus 1. Nature of the series: Antiviral activity against HIV1 3B infected in human MT4 cells assessed as protection from virus-induced cytopathogenicity after 4 days by MTT method. Type of series: functional, organism-based. The procedure, abridged:
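MT-4 cells, 1 × 10^4/well in RPMI with or without serial compound dilutions, infected with HIV-1 IIIB, 100 CCID50 (m.o.i. 0.01). Protection from virus-induced cytopathogenicity read by MTT.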
In general terms: Protection from cytopathic effect is a common read-out in antiviral testing.

The subject of series [5] is Bovine viral diarrhea virus 1. In words: Antiviral activity against Bovine viral diarrhea virus NADL infected in MDBK cells assessed as protection from virus-induced cytopathogenicity after 3 to 4 days by MTT method. Conditions: Bovine viral diarrhea virus isolates and strains, MDBK. Type of series: functional, organism-based, Bovine viral diarrhea virus 1-NADL. In outline:
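Cytopathogenicity protection assay. MDBK cells at 3 × 10^4/well, grown overnight to confluence. Infected with BVDV NADL at m.o.i. 0.01 in MEM-E with 0.5% inactivated FBS, 1 mM Na pyruvate and 1% kanamycin. Serial compound dilutions added after 1 h. After 3–4 days at 37 °C, viability read by MTT; EC50 is the concentration giving 50% protection.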

Series [6] in a line: Selectivity index, ratio of CC50 for MDBK cells to EC50 for Bovine viral diarrhea virus NADL. Format: toxicity, cell-based. Conditions: cattle, read-out: Ratio CC50/EC50.
A further series deals with Poliovirus 1. Nature of the series: Antiviral activity against Polio virus type1 Sabin strain Chat infected in african green monkey Vero cells after 2 days by plaque reduction assay. Format: functional, organism-based, Human poliovirus 1 strain Sabin. The conditions noted are these: Enterovirus C, 48 h.
Series [7] can be described thus: Cytotoxicity against BHK cells after 48 to 96 hrs by MTT assay. Type of series: cell-based, Mesocricetus auratus. Conditions: hamster. In outline:
(§2)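 Cell seeding: MDBK at 6 × 10^5 cells/mL in MEM-E with 10% horse serum and 1 mM Na pyruvate; BHK at 1 × 10^6 cells/mL in MEM-E with 10% FBS. Serial compound dilutions, 37 °C, 5% CO2. Viability of mock-infected cells by MTT after 48–96 h; CC50 is the concentration reducing viability by 50%.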

Another series relates to Yellow fever virus. In words: Antiviral activity against Yellow fever virus 17D infected in BHK cells assessed as protection from virus-induced cytopathogenicity after 3 to 4 days by MTT method. Format: functional, organism-based.
Series [8] can be described thus: Selectivity index, ratio of CC50 for human MT4 cells to EC50 for Bovine viral diarrhea virus NADL. The conditions noted are these: read-out: Ratio CC50/EC50. Format: toxicity, cell-based.
The nature of series [9]: Cytotoxicity against MDBK cells after 48 to 96 hrs by MTT assay. Format: cell-based, Bos taurus. The conditions noted are these: cattle, MDBK cells. The procedure, abridged: as §2
Series [10] relates to Respiratory syncytial virus. In words: Antiviral activity against RSV A2 infected in african green monkey Vero cells after 5 days by plaque reduction assay. Format: functional, organism-based. In outline: as §1
The subject of the next series is Vaccinia virus. Nature of the series: Antiviral activity against Vaccinia virus Elstree-Lister infected in african green monkey Vero cells after 3 days by plaque reduction assay. Type of series: functional, organism-based. The conditions noted are these: Orthopoxvirus vaccinia.
The test system of series [11] is Mammalian orthoreovirus 1. Nature of the series: Antiviral activity against Reovirus 1 3651 infected in BHK21 cells assessed as protection from virus-induced cytopathogenicity after 3 to 4 days by MTT method. Format: functional, organism-based. Conditions: BHK-21.

SMILES strings stand for the structures. Activity calls are given as the source filed them.

For `O=C(CN1CCCC1)Nc1ccc(-c2nc3cc(C(F)(F)F)ccc3[nH]2)cc1`, the EC50 was more than 100 µM in the series on Coxsackievirus B2; more than 100 µM with Human alphaherpesvirus 1; 3 µM in series [5]; more than 100 µM in the series on Poliovirus 1; 7 µM with Yellow fever virus. Further, the CC50 in series [1] was more than 100 µM; in series [7], 29 µM; in series [9] it was 15 µM. For the same compound, the midpoint of cytotoxicity in series [2], the CC50 at 96 h, lay at 18 µM. The result in series [3] and in [4] was inactive. Further, the selectivity ratio in series [6] stood at 5; in series [8] it was 6.

Regarding `CCN(CC)CC(=O)Nc1ccc(-c2nc3cc(C(F)(F)F)ccc3[nH]2)cc1`, the EC50 is more than 24 µM in the series on Coxsackievirus B2; 24 µM in the series with Human alphaherpesvirus 1; 2 µM in series [5]; more than 24 µM with Poliovirus 1; 7 µM in the series on Yellow fever virus. The CC50 worked out at 24 µM in series [1], 23 µM in series [7] and 13 µM in series [9]. In [2], this compound yielded a CC50 at 96 h of 8 µM. In addition, the result in series [3] and in [4] was inactive. For the same compound, the figures for the selectivity ratio in [6] and in [8] were 6.5 and 4, respectively.

`O=C(CCl)Nc1ccc(-c2nc3cc(C(F)(F)F)ccc3n2C23CC4CC(CC(C4)C2)C3)cc1`: the EC50 with Coxsackievirus B2 was more than 100 µM; in the series with Human alphaherpesvirus 1, more than 100 µM; in series [5] it was more than 18 µM; with Poliovirus 1 it was more than 100 µM; in the series with Yellow fever virus, more than 51 µM. For the same compound, the figures for the CC50 in [1], in series [7] and in [9] were more than 100 µM, 51 µM and 18 µM, respectively. Besides, in series [2], the CC50 at 96 h amounted to 0.3 µM. Also, the result (in series [10]; in the series with Vaccinia virus; in [3]; in [11]; in series [4]) was inactive.

Take `CCC(=O)Nc1ccc(-c2nc3cc(C(F)(F)F)ccc3n2C)cc1`: the EC50 (with Coxsackievirus B2; in the series on Human alphaherpesvirus 1; in series [5]; in the series on Poliovirus 1; with Yellow fever virus) was more than 100 µM throughout. Moreover, the CC50 in [1], in series [7] and in series [9] was more than 100 µM each time. This compound came in with a CC50 at 96 h in [2] of 8 µM. Also, the result (in series [10]; in the series on Vaccinia virus; in series [3]; in [11]; in [4]) was inactive.

Take `Cn1c(-c2ccc(NC(=O)CN3CCN(c4ccccc4)CC3)cc2)nc2cc(C(F)(F)F)ccc21`: the EC50 in the series on Coxsackievirus B2 is 3 µM; with Human alphaherpesvirus 1 it was more than 30 µM; in series [5], more than 1.4 µM; in the series with Poliovirus 1, 2 µM; in the series with Yellow fever virus, more than 100 µM. Also, the half-maximal cytotoxic concentration (CC50) in series [1] turned out to be 30 µM; in [7], 100 µM; in [9], 1.4 µM. In addition, the CC50 at 96 h in [2] was 1.5 µM. For the same compound, the outcome (in series [10]; with Vaccinia virus; in series [3]; in series [11]; in series [4]) was inactive.

`CC(=O)Nc1ccc(-c2nc3cc(C(F)(F)F)ccc3n2C2CCCCC2)cc1`: the EC50 in the series with Coxsackievirus B2 is 9 µM; in the series with Human alphaherpesvirus 1, more than 30 µM; in [5], more than 17 µM; with Poliovirus 1 it was more than 30 µM; in the series on Yellow fever virus, more than 15 µM. Besides, the CC50 in series [1] turned out to be 30 µM; in series [7], 15 µM; in series [9] it was 17 µM. The same compound yielded a CC50 at 96 h in series [2] of 24 µM. Besides, the outcome (in series [10]; in the series on Vaccinia virus; in series [3]; in series [11]; in [4]) was inactive.
